{"source": "ChEMBL document CHEMBL1145777", "about": "(J Med Chem, 2003)", "key": {"[1]": {"target": "Kappa-type opioid receptor (Cavia porcellus) (UniProt P41144)", "sequence (P41144 whole entry)": "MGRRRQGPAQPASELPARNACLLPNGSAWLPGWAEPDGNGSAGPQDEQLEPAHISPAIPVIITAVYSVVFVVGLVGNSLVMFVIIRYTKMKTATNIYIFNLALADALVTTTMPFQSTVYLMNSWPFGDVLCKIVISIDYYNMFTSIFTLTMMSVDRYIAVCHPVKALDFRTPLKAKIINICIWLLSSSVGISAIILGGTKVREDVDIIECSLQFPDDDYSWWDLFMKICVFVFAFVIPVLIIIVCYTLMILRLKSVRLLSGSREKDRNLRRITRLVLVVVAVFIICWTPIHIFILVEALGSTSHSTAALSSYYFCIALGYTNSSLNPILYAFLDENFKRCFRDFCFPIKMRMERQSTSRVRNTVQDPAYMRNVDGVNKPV", "assay": "Ratio of binding affinity of Opioid receptor kappa 1 to Opioid receptor mu 1 to Opioid receptor delta 1; kappa:mu:delta = 12:4:1"}, "[2]": {"assay": "Binding affinity towards Opioid receptor delta 1 from guinea pig brain using [3H]naltrindole as radioligand"}, "Mu-type opioid receptor": {"target": "Mu-type opioid receptor (Cavia porcellus, UniProt P97266)", "sequence (P97266 whole entry)": "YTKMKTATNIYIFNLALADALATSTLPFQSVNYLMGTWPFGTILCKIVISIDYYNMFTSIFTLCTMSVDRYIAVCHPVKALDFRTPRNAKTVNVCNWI", "assay": "Binding affinity towards Opioid receptor mu 1 from guinea pig brain using [3H]DAMGO as radioligand"}, "[3]": {"target": "Kappa-type opioid receptor (Cavia porcellus) (UniProt P41144)", "assay": "Ratio of binding affinity of Opioid receptor kappa 1 to Opioid receptor mu 1 to Opioid receptor delta 1; kappa:mu:delta = 12:38:1"}, "[4]": {"target": "Kappa-type opioid receptor (Cavia porcellus) (UniProt P41144)", "assay": "Ratio of binding affinity of Opioid receptor kappa 1 to Opioid receptor mu 1 to Opioid receptor delta 1; kappa:mu:delta = 36:14:1"}, "[5]": {"target": "Kappa-type opioid receptor (Cavia porcellus, UniProt P41144)", "sequence (P41144 whole entry)": "as the sequence (P41144 whole entry) above", "assay": "Binding affinity towards Opioid receptor kappa 1 from guinea pig brain using [3H]U-69593 as radioligand", "procedure,_shortened": "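Uses 1 nM [3H]U69,593 with guinea pig brain membrane protein (500 µg), 12 concentrations, 50 mM Tris-HCl pH 7.5, 60 min at 25 °C. Nonspecific binding with 10 µM naloxone. Filters pre-soaked in 0.1% polyethylenimine; bound label counted.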"}, "[6]": {"target": "Kappa-type opioid receptor (Cavia porcellus) (UniProt P41144)", "assay": "Ratio of binding affinity of Opioid receptor kappa 1 to Opioid receptor mu 1 to Opioid receptor delta 1; kappa:mu:delta = 5:3:1"}, "[7]": {"target": "Kappa-type opioid receptor (Cavia porcellus) (UniProt P41144)", "assay": "Ratio of binding affinity of Opioid receptor kappa 1 to Opioid receptor mu 1 to Opioid receptor delta 1; kappa:mu:delta = 13:10:1"}, "[8]": {"target": "Kappa-type opioid receptor (Cavia porcellus) (UniProt P41144)", "assay": "Ratio of binding affinity of Opioid receptor kappa 1 to Opioid receptor mu 1 to Opioid receptor delta 1; kappa:mu:delta = 45:12:1"}, "[9]": {"target": "Kappa-type opioid receptor (Cavia porcellus) (UniProt P41144)", "assay": "Ratio of binding affinity of Opioid receptor kappa 1 to Opioid receptor mu 1 to Opioid receptor delta 1; kappa:mu:delta = 26:81:1"}, "[10]": {"target": "Kappa-type opioid receptor (Cavia porcellus) (UniProt P41144)", "assay": "Ratio of binding affinity of Opioid receptor kappa 1 to Opioid receptor mu 1 to Opioid receptor delta 1; kappa:mu:delta = 9:1:1"}, "[11]": {"target": "Kappa-type opioid receptor (Cavia porcellus) (UniProt P41144)", "assay": "Ratio of binding affinity of Opioid receptor kappa 1 to Opioid receptor mu 1 to Opioid receptor delta 1; kappa:mu:delta = 10:9:1"}, "[12]": {"target": "Kappa-type opioid receptor (Cavia porcellus) (UniProt P41144)", "assay": "Ratio of binding affinity of Opioid receptor kappa 1 to Opioid receptor mu 1 to Opioid receptor delta 1; kappa:mu:delta = 4:3:1"}, "[13]": {"target": "Kappa-type opioid receptor (Cavia porcellus) (UniProt P41144)", "assay": "Ratio of binding affinity of Opioid receptor kappa 1 to Opioid receptor mu 1 to Opioid receptor delta 1; kappa:mu:delta = 15:18:1"}}}
{"smiles": "C[C@H]1C2Cc3ccc(N4CCCCC4)cc3[C@@]1(C)CCN2CC1CC1", "values": [{"measurement": "Ratio", "setting": "[1]", "value": 12}, {"measurement": "Ki", "setting": "[2]", "value": 3600, "unit": "nM"}, {"measurement": "Ki", "setting": "Mu-type opioid receptor", "value": 95, "unit": "nM"}]}
{"smiles": "C[C@H]1C2Cc3ccc(NCc4ccccc4)cc3[C@@]1(C)CCN2CC1CC1", "note": "(stereo in doubt; 25)", "values": [{"measurement": "Ratio", "setting": "[3]", "value": 12}]}
{"smiles": "C[C@H]1C2Cc3cc4cc[nH]c4cc3[C@@]1(C)CCN2CC1CC1", "values": [{"measurement": "Ratio", "setting": "[4]", "value": 36}, {"measurement": "Ki", "setting": "[5]", "value": 7, "unit": "nM"}, {"measurement": "Ki", "setting": "Mu-type opioid receptor", "value": 18, "unit": "nM"}]}
{"smiles": "C[C@H]1C2Cc3ccc(Nc4ccc(Cl)c(Cl)c4)cc3[C@@]1(C)CCN2CC1CC1", "values": [{"measurement": "Ratio", "setting": "[6]", "value": 5}, {"measurement": "Ki", "setting": "[5]", "value": 5.7, "unit": "nM"}, {"measurement": "Ki", "setting": "Mu-type opioid receptor", "value": 8.4, "unit": "nM"}]}
{"smiles": "C[C@H]1C2Cc3ccc(N(C)Cc4ccccc4)cc3[C@@]1(C)CCN2CC1CC1", "values": [{"measurement": "Ki", "setting": "[2]", "value": 570, "unit": "nM"}, {"measurement": "Ratio", "setting": "[7]", "value": 13}]}
{"smiles": "COc1ccccc1Nc1ccc2c(c1)[C@@]1(C)CCN(CC3CC3)C(C2)[C@@H]1C", "values": [{"measurement": "Ratio", "setting": "[8]", "value": 45}, {"measurement": "Ki", "setting": "[5]", "value": 2.2, "unit": "nM"}, {"measurement": "Ki", "setting": "Mu-type opioid receptor", "value": 8.5, "unit": "nM"}]}
{"smiles": "C[C@H]1C2Cc3ccc(NCc4ccccc4)cc3[C@@]1(C)CCN2CC1CC1", "note": "(single isomer, unassigned; (-))", "values": [{"measurement": "Ratio", "setting": "[9]", "value": 26}]}
{"smiles": "C[C@H]1C2Cc3ccc(Nc4ccc(N(C)C)cc4)cc3[C@@]1(C)CCN2CC1CC1", "values": [{"measurement": "Ki", "setting": "[5]", "value": 8.8, "unit": "nM"}, {"measurement": "Ratio", "setting": "[10]", "value": 9}, {"measurement": "Ki", "setting": "Mu-type opioid receptor", "value": 70, "unit": "nM"}]}
{"smiles": "C[C@H]1C2Cc3ccc(Nc4ccc(Cl)cc4)cc3[C@@]1(C)CCN2CC1CC1", "values": [{"measurement": "Ki", "setting": "[5]", "value": 2.5, "unit": "nM"}, {"measurement": "Ratio", "setting": "[11]", "value": 10}, {"measurement": "Ki", "setting": "Mu-type opioid receptor", "value": 3, "unit": "nM"}]}
{"smiles": "C[C@H]1C2Cc3ccc(Nc4ccc(C(C)(C)C)cc4)cc3[C@@]1(C)CCN2CC1CC1", "values": [{"measurement": "Ratio", "setting": "[12]", "value": 4}, {"measurement": "Ki", "setting": "[5]", "value": 14, "unit": "nM"}, {"measurement": "Ki", "setting": "Mu-type opioid receptor", "value": 18, "unit": "nM"}]}
{"smiles": "C[C@H]1C2Cc3ccc(NCCc4ccccc4)cc3[C@@]1(C)CCN2CC1CC1", "values": [{"measurement": "Ratio", "setting": "[13]", "value": 15}, {"measurement": "Ki", "setting": "[2]", "value": 160, "unit": "nM"}]}
